Measurements reported in ChEMBL document CHEMBL1153954, “Promiscuous aggregate-based inhibitors promote enzyme unfolding” (J Med Chem, 2009).
Calls of active or inactive are those of the source. The calls are words filed in the database; no cut-off is given here.

Legend:
[1] = target: AmpC (Escherichia coli) (UniProt Q83TT7); test: Inhibition of Escherichia coli AmpC assessed as induction of protein unfolding measured by trypsin mediated degradation of compound-AmpC enzyme complex at 100 uM after 4 hrs by gel electrophoresis
Chain of AmpC (Escherichia coli) (Q83TT7 as listed by the source): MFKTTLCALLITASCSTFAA
In short: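 AmpC (0.5 μM) was preincubated 5 min with or without 100 μM aggregator in 50 mM KPi, pH 7.0, 1% DMSO final. Trypsin (0.01 or 0.025 mg/mL) was then added, and digestion ran at room temperature for 0, 15, 30 min, 1 h or 4 h. Samples were boiled in DTT-containing loading buffer and the AmpC band was followed by SDS-PAGE.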

[2] = target: AmpC (Escherichia coli) (UniProt Q83TT7); test: Aggregation based inhibition of Escherichia coli AmpC assessed as increase in deuteration of AmpC peptide fragment spanning 323-332 amino acid sequence after 8 hrs by hydrogen-deuterium exchange mass spectrometry relative to control
In short: (§1)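 AmpC β-lactamase diluted from a 215 μM stock (50 mM KPi, pH 7.0) into deuterated 50 mM MOPS in D2O, pH 7.0. Final enzyme was 0.16 μM with 100 μM aggregator (0.5% DMSO) or 16 μM without. Aggregate samples were centrifuged 16000g for 5 min and the pellet kept. Triton X-100 was added to release enzyme. Samples were quenched with ice-cold 0.1% TFA pH 2.5, digested on immobilized pepsin 5 min on ice, then analysed by chilled fast-gradient LC-MS. Deuterium uptake is centroid mass shift versus the undeuterated control, not corrected for back exchange. Ratio is inhibited over uninhibited, from three replicates.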

[3] = target: AmpC (Escherichia coli) (UniProt Q83TT7); test: Aggregation based inhibition of Escherichia coli AmpC assessed as increase in deuteration of AmpC peptide fragment spanning 336-350 amino acid sequence after 8 hrs by hydrogen-deuterium exchange mass spectrometry relative to control; in short: as §1
[4] = target: AmpC (Escherichia coli) (UniProt Q83TT7); test: (§2) Aggregation based inhibition of Escherichia coli AmpC assessed as solvent accessibility of AmpC peptide fragment spanning 8-18 amino acid sequence by measuring ratio of side chain surface area to random coil values per amino acid reside by hydrogen-deuterium exchange mass spectrometry relative to control; parameters: scale not given: the % may be the effect or the level left
In short: (§3)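 Side-chain solvent accessibility per peptide was calculated from the structure with a 1.4 Å probe radius and default atomic radii and solvation parameters. Each value is the average over residues of the side-chain surface area relative to its random-coil value. Above 50% is exposed; below 20% is buried.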

[5] = target: AmpC (Escherichia coli) (UniProt Q83TT7); test: as §2, with “42-56” for “8-18”; parameters: scale not given: the % may be the effect or the level left; in short: as §3
[6] = target: AmpC (Escherichia coli) (UniProt Q83TT7); test: as §2, with “105-128” for “8-18”; parameters: scale not given: the % may be the effect or the level left; in short: as §3
[7] = target: AmpC (Escherichia coli) (UniProt Q83TT7); test: as §2, with “109-128” for “8-18”; parameters: scale not given: the % may be the effect or the level left; in short: as §3
[8] = target: AmpC (Escherichia coli) (UniProt Q83TT7); test: as §2, with “132-146” for “8-18”; parameters: scale not given: the % may be the effect or the level left; in short: as §3
[9] = target: AmpC (Escherichia coli) (UniProt Q83TT7); test: as §2, with “243-250” for “8-18”; parameters: scale not given: the % may be the effect or the level left; in short: as §3
[10] = target: AmpC (Escherichia coli) (UniProt Q83TT7); test: as §2, with “271-289” for “8-18”; parameters: scale not given: the % may be the effect or the level left; in short: as §3
[11] = target: AmpC (Escherichia coli) (UniProt Q83TT7); test: as §2, with “291-322” for “8-18”; parameters: scale not given: the % may be the effect or the level left; in short: as §3
[12] = target: AmpC (Escherichia coli) (UniProt Q83TT7); test: as §2, with “323-332” for “8-18”; parameters: scale not given: the % may be the effect or the level left; in short: as §3
[13] = target: AmpC (Escherichia coli) (UniProt Q83TT7); test: as §2, with “336-350” for “8-18”; parameters: scale not given: the % may be the effect or the level left; in short: as §3
[14] = target: AmpC (Escherichia coli) (UniProt Q83TT7); test: Aggregation based inhibition of Escherichia coli AmpC assessed as increase in deuteration of AmpC peptide fragment spanning 42-56 amino acid sequence after 10 mins by hydrogen-deuterium exchange mass spectrometry relative to control; in short: as §1
[15] = target: AmpC (Escherichia coli) (UniProt Q83TT7); test: Aggregation based inhibition of Escherichia coli AmpC assessed as increase in deuteration of AmpC peptide fragment spanning 8-18 amino acid sequence after 10 mins by hydrogen-deuterium exchange mass spectrometry relative to control; in short: as §1
[16] = target: AmpC (Escherichia coli) (UniProt Q83TT7); test: Aggregation based inhibition of Escherichia coli AmpC assessed as increase in deuteration of AmpC peptide fragment spanning 105-128 amino acid sequence after 10 mins by hydrogen-deuterium exchange mass spectrometry relative to control; in short: as §1
[17] = target: AmpC (Escherichia coli) (UniProt Q83TT7); test: Aggregation based inhibition of Escherichia coli AmpC assessed as increase in deuteration of AmpC peptide fragment spanning 109-128 amino acid sequence after 10 mins by hydrogen-deuterium exchange mass spectrometry relative to control; in short: as §1
[18] = target: AmpC (Escherichia coli) (UniProt Q83TT7); test: Aggregation based inhibition of Escherichia coli AmpC assessed as increase in deuteration of AmpC peptide fragment spanning 132-146 amino acid sequence after 10 mins by hydrogen-deuterium exchange mass spectrometry relative to control; in short: as §1
[19] = target: AmpC (Escherichia coli) (UniProt Q83TT7); test: Aggregation based inhibition of Escherichia coli AmpC assessed as increase in deuteration of AmpC peptide fragment spanning 243-250 amino acid sequence after 10 mins by hydrogen-deuterium exchange mass spectrometry relative to control; in short: as §1
[20] = target: AmpC (Escherichia coli) (UniProt Q83TT7); test: Aggregation based inhibition of Escherichia coli AmpC assessed as increase in deuteration of AmpC peptide fragment spanning 271-289 amino acid sequence after 10 mins by hydrogen-deuterium exchange mass spectrometry relative to control; in short: as §1
[21] = target: AmpC (Escherichia coli) (UniProt Q83TT7); test: Aggregation based inhibition of Escherichia coli AmpC assessed as increase in deuteration of AmpC peptide fragment spanning 291-322 amino acid sequence after 10 mins by hydrogen-deuterium exchange mass spectrometry relative to control; in short: as §1
[22] = target: AmpC (Escherichia coli) (UniProt Q83TT7); test: Aggregation based inhibition of Escherichia coli AmpC assessed as increase in deuteration of AmpC peptide fragment spanning 323-332 amino acid sequence after 10 mins by hydrogen-deuterium exchange mass spectrometry relative to control; in short: as §1
[23] = target: AmpC (Escherichia coli) (UniProt Q83TT7); test: Aggregation based inhibition of Escherichia coli AmpC assessed as increase in deuteration of AmpC peptide fragment spanning 336-350 amino acid sequence after 10 mins by hydrogen-deuterium exchange mass spectrometry relative to control; in short: as §1
[24] = target: AmpC (Escherichia coli) (UniProt Q83TT7); test: Aggregation based inhibition of Escherichia coli AmpC assessed as increase in deuteration of AmpC peptide fragment spanning 8-18 amino acid sequence after 1 hr by hydrogen-deuterium exchange mass spectrometry relative to control; in short: as §1
[25] = target: AmpC (Escherichia coli) (UniProt Q83TT7); test: Aggregation based inhibition of Escherichia coli AmpC assessed as increase in deuteration of AmpC peptide fragment spanning 42-56 amino acid sequence after 1 hr by hydrogen-deuterium exchange mass spectrometry relative to control; in short: as §1
[26] = target: AmpC (Escherichia coli) (UniProt Q83TT7); test: Aggregation based inhibition of Escherichia coli AmpC assessed as increase in deuteration of AmpC peptide fragment spanning 105-128 amino acid sequence after 1 hr by hydrogen-deuterium exchange mass spectrometry relative to control; in short: as §1
[27] = target: AmpC (Escherichia coli) (UniProt Q83TT7); test: Aggregation based inhibition of Escherichia coli AmpC assessed as increase in deuteration of AmpC peptide fragment spanning 109-128 amino acid sequence after 1 hr by hydrogen-deuterium exchange mass spectrometry relative to control; in short: as §1
[28] = target: AmpC (Escherichia coli) (UniProt Q83TT7); test: Aggregation based inhibition of Escherichia coli AmpC assessed as increase in deuteration of AmpC peptide fragment spanning 132-146 amino acid sequence after 1 hr by hydrogen-deuterium exchange mass spectrometry relative to control; in short: as §1
[29] = target: AmpC (Escherichia coli) (UniProt Q83TT7); test: Aggregation based inhibition of Escherichia coli AmpC assessed as increase in deuteration of AmpC peptide fragment spanning 271-289 amino acid sequence after 1 hr by hydrogen-deuterium exchange mass spectrometry relative to control; in short: as §1
[30] = target: AmpC (Escherichia coli) (UniProt Q83TT7); test: Aggregation based inhibition of Escherichia coli AmpC assessed as increase in deuteration of AmpC peptide fragment spanning 291-322 amino acid sequence after 1 hr by hydrogen-deuterium exchange mass spectrometry relative to control; in short: as §1
[31] = target: AmpC (Escherichia coli) (UniProt Q83TT7); test: Aggregation based inhibition of Escherichia coli AmpC assessed as increase in deuteration of AmpC peptide fragment spanning 323-332 amino acid sequence after 1 hr by hydrogen-deuterium exchange mass spectrometry relative to control; in short: as §1
[32] = target: AmpC (Escherichia coli) (UniProt Q83TT7); test: Aggregation based inhibition of Escherichia coli AmpC assessed as increase in deuteration of AmpC peptide fragment spanning 336-350 amino acid sequence after 1 hr by hydrogen-deuterium exchange mass spectrometry relative to control; in short: as §1
[33] = target: AmpC (Escherichia coli) (UniProt Q83TT7); test: Aggregation based inhibition of Escherichia coli AmpC assessed as increase in deuteration of AmpC peptide fragment spanning 8-18 amino acid sequence after 8 hrs by hydrogen-deuterium exchange mass spectrometry relative to control; in short: as §1
[34] = target: AmpC (Escherichia coli) (UniProt Q83TT7); test: Aggregation based inhibition of Escherichia coli AmpC assessed as increase in deuteration of AmpC peptide fragment spanning 42-56 amino acid sequence after 8 hrs by hydrogen-deuterium exchange mass spectrometry relative to control; in short: as §1
[35] = target: AmpC (Escherichia coli) (UniProt Q83TT7); test: Aggregation based inhibition of Escherichia coli AmpC assessed as increase in deuteration of AmpC peptide fragment spanning 105-128 amino acid sequence after 8 hrs by hydrogen-deuterium exchange mass spectrometry relative to control; in short: as §1
[36] = target: AmpC (Escherichia coli) (UniProt Q83TT7); test: Aggregation based inhibition of Escherichia coli AmpC assessed as increase in deuteration of AmpC peptide fragment spanning 109-128 amino acid sequence after 8 hrs by hydrogen-deuterium exchange mass spectrometry relative to control; in short: as §1
[37] = target: AmpC (Escherichia coli) (UniProt Q83TT7); test: Aggregation based inhibition of Escherichia coli AmpC assessed as increase in deuteration of AmpC peptide fragment spanning 132-146 amino acid sequence after 8 hrs by hydrogen-deuterium exchange mass spectrometry relative to control; in short: as §1
[38] = target: AmpC (Escherichia coli) (UniProt Q83TT7); test: Aggregation based inhibition of Escherichia coli AmpC assessed as increase in deuteration of AmpC peptide fragment spanning 243-250 amino acid sequence after 8 hrs by hydrogen-deuterium exchange mass spectrometry relative to control; in short: as §1
[39] = target: AmpC (Escherichia coli) (UniProt Q83TT7); test: Aggregation based inhibition of Escherichia coli AmpC assessed as increase in deuteration of AmpC peptide fragment spanning 271-289 amino acid sequence after 8 hrs by hydrogen-deuterium exchange mass spectrometry relative to control; in short: as §1
[40] = target: AmpC (Escherichia coli) (UniProt Q83TT7); test: Aggregation based inhibition of Escherichia coli AmpC assessed as increase in deuteration of AmpC peptide fragment spanning 291-322 amino acid sequence after 8 hrs by hydrogen-deuterium exchange mass spectrometry relative to control; in short: as §1

CC(=O)c1c(O)c(C)c(O)c(Cc2c(O)c3c(c(C(=O)/C=C/c4ccccc4)c2O)OC(C)(C)C=C3)c1O
Activity [1]: Active | fold change (FC) [2]: 2.7 | fold change (FC) [3]: 2 | Activity [4]: 35.7% | Activity [5]: 44.7% | Activity [6]: 31.3% | Activity [7]: 36.9% | Activity [8]: 34.8% | Activity [9]: 20.7% | Activity [10]: 40.7% | Activity [11]: 22.3% | Activity [12]: 11.8% | Activity [13]: 21.6% | fold change (FC) [14]: 1.9 | fold change (FC) [15]: 1.3 | fold change (FC) [16]: 1.6 | fold change (FC) [17]: 1.5 | fold change (FC) [18]: 2.6 | fold change (FC) [19]: 1.2 | fold change (FC) [20]: 1.4 | fold change (FC) [21]: 1.6 | fold change (FC) [22]: 1.3 | fold change (FC) [23]: 1.7 | fold change (FC) [24]: 2.3 | fold change (FC) [25]: 2.7 | fold change (FC) [26]: 2.6 | fold change (FC) [27]: 2.5 | fold change (FC) [28]: 4.2 | fold change (FC) [29]: 2.6 | fold change (FC) [30]: 2.5 | fold change (FC) [31]: 3 | fold change (FC) [32]: 3.7 | fold change (FC) [33]: 2.5 | fold change (FC) [34]: 1.8 | fold change (FC) [35]: 1.8 | fold change (FC) [36]: 1.6 | fold change (FC) [37]: 3.4 | fold change (FC) [38]: 1.7 | fold change (FC) [39]: 1.4 | fold change (FC) [40]: 1.8
